Here are results for two compounds from ChEMBL document CHEMBL1124770, “Synthesis and pharmacological evaluation of amino, azido, and nitrogen mustard analogues of 10-substituted cannabidiol and 11- or 12-substituted delta 8-tetrahydrocannabinol” (1990).

Common to all, as to format: functional
Assay [1] concerns Mus musculus. Kind of assay: Evaluated for catalepsy activity in mice and percentage immobility was determined at a concentration of 0 mg/Kg. The method, boiled down: (§1)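 Mice, single tail-vein injection (0.1 mL/10 g) in ethanol/emulphor/saline (1:1:18). Catalepsy scored by ring test as % immobility, per previously reported methods. Vehicle and Δ9-THC positive-control groups run in each daily experiment. Mean ± SEM; ANOVA with Dunnett's t test versus control, p < 0.05 two-tailed.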

Assay [2] relates to Mus musculus. Kind of assay: Evaluated for catalepsy activity in mice and percentage immobility was determined at a concentration of 100 mg/Kg. The method, boiled down:
as §1

In assay [3] the test system is Mus musculus. Kind of assay: Tail-flick latency was determined at a concentration of 0 mg/Kg. An outline of the steps: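 Antinociception in mice by tail-flick latency (s), per previously reported methods, after tail-vein injection (0.1 mL/10 g) in ethanol/emulphor/saline (1:1:18). Vehicle and Δ9-THC controls run daily. Mean ± SEM; ANOVA with Dunnett's t test, p < 0.05 two-tailed.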
(In general: Hot-plate and tail-flick tests time the reaction to a heat stimulus.)

Assay [4] concerns Mus musculus. Kind of assay: Tail-flick latency was determined at a concentration of 100 mg/Kg. The method, boiled down: (§2)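 Mice, drug suspended in ethanol/emulphor/saline (1:1:18) and given by tail-vein injection (0.1 mL/10 g). Antinociception measured as tail-flick latency (s). Vehicle and Δ9-THC positive controls run in each daily experiment. Data given as mean ± SEM. ANOVA with Dunnett's t test against control, p < 0.05 (two-tailed).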

Assay [5] deals with Mus musculus. Briefly: Evaluated for reduction in spontaneous locomotor activity in mice at a dose of 100 mg/Kg. The method, boiled down: (§3)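 Tail-vein injection in mice (0.1 mL/10 g; ethanol/emulphor/saline 1:1:18). Spontaneous locomotor activity counted as counts/10 min, per previously reported methods. Daily vehicle and Δ9-THC positive controls. Mean ± SEM; ANOVA with Dunnett's t test, p < 0.05 two-tailed.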

Assay [6] concerns Mus musculus. Briefly: Evaluated for reduction in spontaneous locomotor activity in mice, at a dose of 0 mg/Kg. The method, boiled down: as §3
For assay [7], the system named is Mus musculus. Kind of assay: Evaluated for hypothermic activity in mice at a dose of 0 mg/Kg. The method, boiled down: (§4)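 Mice dosed by tail-vein injection (0.1 mL/10 g) in ethanol/emulphor/saline (1:1:18). Body temperature change (°C) measured by previously reported methods. Vehicle and Δ9-THC positive controls run each day. Mean ± SEM; ANOVA with Dunnett's t test versus control, p < 0.05 two-tailed.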

In assay [8] the test system is Mus musculus. Briefly: Evaluated for hypothermic activity in mice at a dose of 100 mg/Kg. An outline of the steps: as §4
Assay [9] has as its system Mus musculus. Kind of assay: Evaluated for catalepsy activity in mice and percentage immobility was determined at a concentration of 0.3 mg/Kg. The method, boiled down: as §1
Assay [10] has as its system Mus musculus. Briefly: Evaluated for catalepsy activity in mice and percentage immobility was determined at a concentration of 3 mg/Kg. An outline of the steps:
as §1

Assay [11] has as its system Mus musculus. Briefly: Evaluated for catalepsy activity in mice and percentage immobility was determined at a concentration of 30 mg/Kg. The method, boiled down:
as §1

Assay [12] deals with Mus musculus. Kind of assay: Evaluated for catalepsy activity in mice and percentage immobility was determined at a concentration of 6 mg/Kg. The method, boiled down: as §1
The test system of assay [13] is Mus musculus. Briefly: Tail-flick latency was determined at a concentration of 0 ug/Kg administered intraventricularly. The method, boiled down:
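Tail-flick latency (s) in mice after intraventricular injection (5 μL) of ethanol/emulphor/saline (1:1:18) vehicle, measured by previously reported methods. Mean ± SEM; ANOVA with Dunnett's t test, p < 0.05 two-tailed.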

For assay [14], the system named is Mus musculus. Briefly: Tail-flick latency was determined at a concentration of 0.3 mg/Kg. An outline of the steps: as §2
For assay [15], the system named is Mus musculus. Kind of assay: Tail-flick latency was determined at a concentration of 100 ug/Kg administered intraventricularly.
In assay [16] the test system is Mus musculus. Briefly: Tail-flick latency was determined at a concentration of 150 ug/Kg administered intraventricularly. An outline of the steps: (§5)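 Mice, injected intraventricularly in 5 μL of ethanol/emulphor/saline (1:1:18) vehicle. Doses given as μg amounts. Antinociception read as tail-flick latency (s), alongside vehicle control. Values reported as mean ± SEM. ANOVA with Dunnett's t test versus control, significance at p < 0.05 (two-tailed).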

In assay [17] the test system is Mus musculus. Kind of assay: Tail-flick latency was determined at a concentration of 3 mg/Kg. An outline of the steps: as §2
Assay [18] concerns Mus musculus. Kind of assay: Evaluated for reduction in spontaneous locomotor activity in mice, at a dose of 0 ug/Kg administered intraventricularly. An outline of the steps: (§6)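 Mice given intraventricular injection of 5 μL in ethanol/emulphor/saline (1:1:18). Spontaneous locomotor activity recorded as counts/10 min by previously reported methods, alongside vehicle and Δ9-THC controls. Mean ± SEM; ANOVA with Dunnett's t test, p < 0.05 two-tailed.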

The subject of assay [19] is Mus musculus. Briefly: Evaluated for reduction in spontaneous locomotor activity in mice, at a dose of 100 ug/Kg administered intraventricularly. An outline of the steps:
as §6

Assay [20] concerns Mus musculus. Kind of assay: Evaluated for reduction in spontaneous locomotor activity in mice, at a dose of 150 ug/Kg administered intraventricularly. An outline of the steps: as §6
Assay [21] deals with Mus musculus. Briefly: Evaluated for reduction in spontaneous locomotor activity in mice, at a dose of 3 mg/Kg. The method, boiled down: as §3
For assay [22], the system named is Mus musculus. Kind of assay: Evaluated for reduction in spontaneous locomotor activity in mice, at a dose of 30 mg/Kg. The method, boiled down:
as §3

For assay [23], the system named is Mus musculus. Briefly: Evaluated for reduction in spontaneous locomotor activity in mice, at a dose of 6 mg/Kg. The method, boiled down: as §3
Assay [24] has as its system Mus musculus. Briefly: Tail-flick latency was determined at a concentration of 30 mg/Kg. An outline of the steps: as §2
Assay [25] has as its system Mus musculus. Kind of assay: Tail-flick latency was determined at a concentration of 50 ug/Kg administered intraventricularly. The method, boiled down: as §5
The test system of assay [26] is Mus musculus. Kind of assay: Tail-flick latency was determined at a concentration of 6 mg/Kg. The method, boiled down:
as §2

Assay [27] deals with Mus musculus. Briefly: Evaluated for hypothermic activity in mice at a dose of 0 ug/Kg administered intraventricularly. An outline of the steps:
(§7)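 Intraventricular injection in mice, 5 μL volume, in ethanol/emulphor/saline (1:1:18) vehicle. Change in body temperature (°C) recorded by previously reported methods, with vehicle and Δ9-THC controls. Mean ± SEM; ANOVA with Dunnett's t test versus control, p < 0.05 two-tailed.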

The test system of assay [28] is Mus musculus. Kind of assay: Evaluated for hypothermic activity in mice at a dose of 0.3 mg/Kg. The method, boiled down:
as §4

Assay [29] deals with Mus musculus. Kind of assay: Evaluated for hypothermic activity in mice at a dose of 100 ug/Kg administered intraventricularly. An outline of the steps:
as §7

In assay [30] the test system is Mus musculus. Kind of assay: Evaluated for hypothermic activity in mice at a dose of 150 ug/Kg administered intraventricularly. The method, boiled down: as §7
In assay [31] the test system is Mus musculus. Briefly: Evaluated for hypothermic activity in mice at a dose of 3 mg/Kg. An outline of the steps: as §4
Assay [32] deals with Mus musculus. Kind of assay: Evaluated for hypothermic activity in mice at a dose of 50 ug/Kg administered intraventricularly. The method, boiled down:
as §7

In assay [33] the test system is Mus musculus. Kind of assay: Evaluated for hypothermic activity in mice at a dose of 6 mg/Kg. An outline of the steps: as §4
The test system of assay [34] is Mus musculus. Kind of assay: Evaluated for reduction in spontaneous locomotor activity in mice at a dose of 0.3 mg/Kg. An outline of the steps:
as §3

In assay [35] the test system is Mus musculus. Kind of assay: Evaluated for reduction in spontaneous locomotor activity in mice, at a dose of 50 ug/Kg administered intraventricularly. An outline of the steps: as §6
For assay [36], the system named is Mus musculus. Kind of assay: Evaluated for hypothermic activity in mice at a dose of 30 mg/Kg. An outline of the steps: as §4

With `C=C(C)[C@@H]1CCC(C)=CC1c1c(O)cc(O)cc1CCCCC` (stereo not given in full), the values for the Immobility in the assay with Mus musculus [1] and with Mus musculus [2] were 4% and under 30%, respectively. For the same compound, the results for the Tail flick latency with Mus musculus [3] and in the assay on Mus musculus [4] were 0.2 s and 0.8 s, respectively. Besides, the Spont activity with Mus musculus [5] turned out to be 57 Counts 10min-1; in the assay with Mus musculus [6], 45 Counts 10min-1. Further, the Temperature with Mus musculus [7] is -1.4 °C; in the assay with Mus musculus [8], -3.5 °C.
In the case of `CCCCCc1cc(O)c2c(c1)OC(C)(C)[C@@H]1CCC(C)=C[C@@H]21` [DRONABINOL], the Immobility in the assay on Mus musculus [1] was 8%; with Mus musculus [9], 9%; in the assay with Mus musculus [10], under 25%; in the assay with Mus musculus [11] it was under 57%; with Mus musculus [12], under 42%. Further, the Tail flick latency was 0.6 s in the assay with Mus musculus [3]; -0.2 s in the assay on Mus musculus [13]; under 2 s with Mus musculus [14]; under 2.3 s with Mus musculus [15]; under 4 s in the assay on Mus musculus [16]; under 2.9 s in the assay with Mus musculus [17]. For the same compound, the results for the Tail flick latency in the assay with Mus musculus [24], with Mus musculus [25] and in the assay on Mus musculus [26] were under 5.1 s, under 1.6 s and under 4.9 s, respectively. The Spont activity is reported as 54 Counts 10min-1 in the assay with Mus musculus [6]; 103 Counts 10min-1 in the assay on Mus musculus [18]; under 41 Counts 10min-1 in the assay on Mus musculus [19]; under 33 Counts 10min-1 in the assay on Mus musculus [20]; under 30 Counts 10min-1 with Mus musculus [21]; under 7 Counts 10min-1 with Mus musculus [22]. The Spont activity with Mus musculus [23] is reported as under 23 Counts 10min-1; in the assay on Mus musculus [34], 70 Counts 10min-1; in the assay on Mus musculus [35], 46 Counts 10min-1. The Temperature was -1.1 °C in the assay on Mus musculus [7]; -2.2 °C in the assay with Mus musculus [27]; -1 °C in the assay with Mus musculus [28]; -3.6 °C in the assay with Mus musculus [29]; under -5.5 °C with Mus musculus [30]; under -2.4 °C in the assay on Mus musculus [31]. In addition, the Temperature is -2.3 °C with Mus musculus [32], under -2.9 °C in the assay on Mus musculus [33] and under -5.1 °C in the assay on Mus musculus [36].
